According to ChEMBL document CHEMBL4689842, “EUbOPEN Chemogenomics Library wave 1” (2021):

Experiments:
Type in all cases: toxicity, cell-based
HEK-293T = assay: Incucyte cell viability with HEK293T; conditions: human, 10 µM, compound concentration 10 uM; also: filed as whole numbers so only -1 and 0 and 1 occur
Fibroblast [1] = assay: Incucyte cell viability with human fibroblast; conditions: 10 µM, compound concentration 10 uM; also: filed as whole numbers so only -1 and 0 and 1 occur
U2OS = assay: Incucyte cell viability with U2OS; conditions: human, 10 µM, compound concentration 10 uM; also: filed as whole numbers so only -1 and 0 and 1 occur
Fibroblast [2] = assay: Multiplex assay against human fibroblast
Summary of the method: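 Cells stained live at seeding with Hoechst33342, BioTracker Green Microtubule Cytoskeleton Dye, MitoTracker Red and Annexin V Alexa Fluor 680 were imaged on a CQ1 microscope at 37°C and 5% CO2 after compound addition. Their classification by CellPathfinder machine-learning gating ran from Hoechst high-intensity objects versus normal cells, to healthy, pyknosed or fragmented nuclei among normal cells, to mitotic or apoptotic among pyknosed cells. Tubulin, mitochondrial-mass and membrane-permeability phenotypes are per cents of healthy-nucleus cells.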

[3] = 0 h, replicate number 1, timepoint 0 hours
[4] = 6 h, replicate number 1, timepoint 6 hours
[5] = 12 h, replicate number 1, timepoint 12 hours
[6] = 18 h, replicate number 1, timepoint 18 hours
[7] = 24 h, replicate number 1, timepoint 24 hours
[8] = 12 h, 1 µM, compound concentration 1 uM, replicate 1
[9] = 12 h, 1 µM, compound concentration 1 uM, replicate 2
[10] = 12 h, 10 µM, compound concentration 10 uM, replicate 1
[11] = 12 h, 10 µM, compound concentration 10 uM, replicate 2
[12] = 24 h, 1 µM, compound concentration 1 uM, replicate 1
[13] = 24 h, 1 µM, compound concentration 1 uM, replicate 2
[14] = 24 h, 10 µM, compound concentration 10 uM, replicate 1
[15] = 24 h, 10 µM, compound concentration 10 uM, replicate 2
[16] = 48 h, 1 µM, compound concentration 1 uM, replicate 1
[17] = 48 h, 1 µM, compound concentration 1 uM, replicate 2
[18] = 48 h, 10 µM, compound concentration 10 uM, replicate 1
[19] = 48 h, 10 µM, compound concentration 10 uM, replicate 2

N#Cc1cccc(C(=O)Nc2cc(-c3ccccc3)nn2-c2ccccc2)c1
Growth Rate (HEK-293T; [3]): 0
Growth Rate (HEK-293T; [4]): 0
Growth Rate (HEK-293T; [5]): 0
Growth Rate (HEK-293T; [6]): 0
Growth Rate (HEK-293T; [7]): 0
Growth Rate (Fibroblast [1]; [3]): 0
Growth Rate (Fibroblast [1]; [4]): 0
Growth Rate (Fibroblast [1]; [5]): 0
Growth Rate (Fibroblast [1]; [6]): 0
Growth Rate (Fibroblast [1]; 18 h, replicate number 2, timepoint 18 hours): 1
Growth Rate (Fibroblast [1]; [7]): 0
Growth Rate (Fibroblast [1]; 24 h, replicate number 2, timepoint 24 hours): 1
Growth Rate (U2OS; 0 h, replicate number 2, timepoint 0 hours): 0
Growth Rate (U2OS; [4]): 0
Growth Rate (U2OS; [5]): 0
Growth Rate (U2OS; 12 h, replicate number 2, timepoint 12 hours): 1
Growth Rate (U2OS; [6]): 0
Growth Rate (U2OS; [7]): 0
Population Apoptotic (%) (Fibroblast [2]; [8]): 66%
Population Fragmented Nuclei (%) (Fibroblast [2]; [8]): 21%
Population Healthy Nuclei (%) (Fibroblast [2]; [8]): 48%
Population Hoechst High Intensity Objects (%) (Fibroblast [2]; [8]): 11%
Population Membrane Permeable-Phenotype (%) (Fibroblast [2]; [8]): 22%
Population Mitochondria Different-Phenotype (%) (Fibroblast [2]; [8]): 6%
Population Mitotic Cells (%) (Fibroblast [2]; [8]): 34%
Population Normal (%) (Fibroblast [2]; [8]): 88%
Population Pyknosed Nuclei (%) (Fibroblast [2]; [8]): 30%
Population Tubulin-Different-Phenotype (%) (Fibroblast [2]; [8]): 48%
Total Cell Count (Fibroblast [2]; [8]): 186
Population Apoptotic (%) (Fibroblast [2]; [9]): 16%
Population Fragmented Nuclei (%) (Fibroblast [2]; [9]): 5%
Population Healthy Nuclei (%) (Fibroblast [2]; [9]): 84%
Population Hoechst High Intensity Objects (%) (Fibroblast [2]; [9]): 3%
Population Membrane Permeable-Phenotype (%) (Fibroblast [2]; [9]): 6%
Population Mitochondria Different-Phenotype (%) (Fibroblast [2]; [9]): 8%
Population Mitotic Cells (%) (Fibroblast [2]; [9]): 83%
Population Normal (%) (Fibroblast [2]; [9]): 96%
Population Pyknosed Nuclei (%) (Fibroblast [2]; [9]): 10%
Population Tubulin-Different-Phenotype (%) (Fibroblast [2]; [9]): 16%
Total Cell Count (Fibroblast [2]; [9]): 59
Population Apoptotic (%) (Fibroblast [2]; [10]): 50%
Population Fragmented Nuclei (%) (Fibroblast [2]; [10]): 15%
Population Healthy Nuclei (%) (Fibroblast [2]; [10]): 42%
Population Hoechst High Intensity Objects (%) (Fibroblast [2]; [10]): 8%
Population Membrane Permeable-Phenotype (%) (Fibroblast [2]; [10]): 23%
Population Mitochondria Different-Phenotype (%) (Fibroblast [2]; [10]): 15%
Population Mitotic Cells (%) (Fibroblast [2]; [10]): 50%
Population Normal (%) (Fibroblast [2]; [10]): 91%
Population Pyknosed Nuclei (%) (Fibroblast [2]; [10]): 42%
Population Tubulin-Different-Phenotype (%) (Fibroblast [2]; [10]): 82%
Total Cell Count (Fibroblast [2]; [10]): 134
Population Apoptotic (%) (Fibroblast [2]; [11]): 45%
Population Fragmented Nuclei (%) (Fibroblast [2]; [11]): 9%
Population Healthy Nuclei (%) (Fibroblast [2]; [11]): 60%
Population Hoechst High Intensity Objects (%) (Fibroblast [2]; [11]): 9%
Population Membrane Permeable-Phenotype (%) (Fibroblast [2]; [11]): 15%
Population Mitochondria Different-Phenotype (%) (Fibroblast [2]; [11]): 84%
Population Mitotic Cells (%) (Fibroblast [2]; [11]): 55%
Population Normal (%) (Fibroblast [2]; [11]): 90%
Population Pyknosed Nuclei (%) (Fibroblast [2]; [11]): 30%
Population Tubulin-Different-Phenotype (%) (Fibroblast [2]; [11]): 97%
Total Cell Count (Fibroblast [2]; [11]): 72
Population Apoptotic (%) (Fibroblast [2]; [12]): 47%
Population Fragmented Nuclei (%) (Fibroblast [2]; [12]): 17%
Population Healthy Nuclei (%) (Fibroblast [2]; [12]): 49%
Population Hoechst High Intensity Objects (%) (Fibroblast [2]; [12]): 8%
Population Membrane Permeable-Phenotype (%) (Fibroblast [2]; [12]): 34%
Population Mitochondria Different-Phenotype (%) (Fibroblast [2]; [12]): 6%
Population Mitotic Cells (%) (Fibroblast [2]; [12]): 52%
Population Normal (%) (Fibroblast [2]; [12]): 91%
Population Pyknosed Nuclei (%) (Fibroblast [2]; [12]): 33%
Population Tubulin-Different-Phenotype (%) (Fibroblast [2]; [12]): 69%
Total Cell Count (Fibroblast [2]; [12]): 180
Population Apoptotic (%) (Fibroblast [2]; [13]): 14%
Population Fragmented Nuclei (%) (Fibroblast [2]; [13]): 3%
Population Healthy Nuclei (%) (Fibroblast [2]; [13]): 86%
Population Hoechst High Intensity Objects (%) (Fibroblast [2]; [13]): 4%
Population Membrane Permeable-Phenotype (%) (Fibroblast [2]; [13]): 1%
Population Mitochondria Different-Phenotype (%) (Fibroblast [2]; [13]): 8%
Population Mitotic Cells (%) (Fibroblast [2]; [13]): 85%
Population Normal (%) (Fibroblast [2]; [13]): 95%
Population Pyknosed Nuclei (%) (Fibroblast [2]; [13]): 10%
Population Tubulin-Different-Phenotype (%) (Fibroblast [2]; [13]): 7%
Total Cell Count (Fibroblast [2]; [13]): 68
Population Apoptotic (%) (Fibroblast [2]; [14]): 45%
Population Fragmented Nuclei (%) (Fibroblast [2]; [14]): 20%
Population Healthy Nuclei (%) (Fibroblast [2]; [14]): 39%
Population Hoechst High Intensity Objects (%) (Fibroblast [2]; [14]): 6%
Population Membrane Permeable-Phenotype (%) (Fibroblast [2]; [14]): 36%
Population Mitochondria Different-Phenotype (%) (Fibroblast [2]; [14]): 4%
Population Mitotic Cells (%) (Fibroblast [2]; [14]): 54%
Population Normal (%) (Fibroblast [2]; [14]): 93%
Population Pyknosed Nuclei (%) (Fibroblast [2]; [14]): 39%
Population Tubulin-Different-Phenotype (%) (Fibroblast [2]; [14]): 93%
Total Cell Count (Fibroblast [2]; [14]): 119
Population Apoptotic (%) (Fibroblast [2]; [15]): 42%
Population Fragmented Nuclei (%) (Fibroblast [2]; [15]): 9%
Population Healthy Nuclei (%) (Fibroblast [2]; [15]): 67%
Population Membrane Permeable-Phenotype (%) (Fibroblast [2]; [15]): 30%
Population Mitochondria Different-Phenotype (%) (Fibroblast [2]; [15]): 71%
Population Mitotic Cells (%) (Fibroblast [2]; [15]): 57%
Population Pyknosed Nuclei (%) (Fibroblast [2]; [15]): 22%
Population Tubulin-Different-Phenotype (%) (Fibroblast [2]; [15]): 95%
Total Cell Count (Fibroblast [2]; [15]): 66
Population Apoptotic (%) (Fibroblast [2]; [16]): 57%
Population Fragmented Nuclei (%) (Fibroblast [2]; [16]): 31%
Population Healthy Nuclei (%) (Fibroblast [2]; [16]): 44%
Population Hoechst High Intensity Objects (%) (Fibroblast [2]; [16]): 12%
Population Membrane Permeable-Phenotype (%) (Fibroblast [2]; [16]): 26%
Population Mitochondria Different-Phenotype (%) (Fibroblast [2]; [16]): 3%
Population Mitotic Cells (%) (Fibroblast [2]; [16]): 42%
Population Normal (%) (Fibroblast [2]; [16]): 87%
Population Pyknosed Nuclei (%) (Fibroblast [2]; [16]): 24%
Population Tubulin-Different-Phenotype (%) (Fibroblast [2]; [16]): 50%
Total Cell Count (Fibroblast [2]; [16]): 166
Population Apoptotic (%) (Fibroblast [2]; [17]): 0%
Population Fragmented Nuclei (%) (Fibroblast [2]; [17]): 28%
Population Healthy Nuclei (%) (Fibroblast [2]; [17]): 69%
Population Hoechst High Intensity Objects (%) (Fibroblast [2]; [17]): 8%
Population Membrane Permeable-Phenotype (%) (Fibroblast [2]; [17]): 12%
Population Mitochondria Different-Phenotype (%) (Fibroblast [2]; [17]): 5%
Population Mitotic Cells (%) (Fibroblast [2]; [17]): 100%
Population Normal (%) (Fibroblast [2]; [17]): 91%
Population Pyknosed Nuclei (%) (Fibroblast [2]; [17]): 1%
Population Tubulin-Different-Phenotype (%) (Fibroblast [2]; [17]): 57%
Total Cell Count (Fibroblast [2]; [17]): 112
Population Apoptotic (%) (Fibroblast [2]; [18]): 41%
Population Fragmented Nuclei (%) (Fibroblast [2]; [18]): 30%
Population Healthy Nuclei (%) (Fibroblast [2]; [18]): 40%
Population Hoechst High Intensity Objects (%) (Fibroblast [2]; [18]): 12%
Population Membrane Permeable-Phenotype (%) (Fibroblast [2]; [18]): 28%
Population Mitochondria Different-Phenotype (%) (Fibroblast [2]; [18]): 4%
Population Mitotic Cells (%) (Fibroblast [2]; [18]): 58%
Population Normal (%) (Fibroblast [2]; [18]): 87%
Population Pyknosed Nuclei (%) (Fibroblast [2]; [18]): 28%
Population Tubulin-Different-Phenotype (%) (Fibroblast [2]; [18]): 95%
Total Cell Count (Fibroblast [2]; [18]): 126
Population Apoptotic (%) (Fibroblast [2]; [19]): 23%
Population Fragmented Nuclei (%) (Fibroblast [2]; [19]): 45%
Population Healthy Nuclei (%) (Fibroblast [2]; [19]): 45%
Population Hoechst High Intensity Objects (%) (Fibroblast [2]; [19]): 34%
Population Membrane Permeable-Phenotype (%) (Fibroblast [2]; [19]): 25%
Population Mitochondria Different-Phenotype (%) (Fibroblast [2]; [19]): 1%
Population Mitotic Cells (%) (Fibroblast [2]; [19]): 76%
Population Normal (%) (Fibroblast [2]; [19]): 65%
Population Pyknosed Nuclei (%) (Fibroblast [2]; [19]): 9%
Total Cell Count (Fibroblast [2]; [19]): 214
